These results are taken from ChEMBL document CHEMBL1250498, “Design, synthesis and pro-apoptotic antitumour properties of indole-based 3,5-disubstituted oxadiazoles” (Eur J Med Chem, 2010).

As a reminder, the IC50 is the midpoint of a concentration-inhibition curve. High values mean a need for much substance, low ones inhibition by little substance.

The subject of experiment [1] is MIA PaCa-2. Briefly: Anticancer activity against human MIAPaCa2 cells after 72 hrs by WST-1 assay. It counts as functional, cell-based. The conditions noted are these: MIA PaCa-2, 72 h. A digest of the protocol:
(§1)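 Cells grown in DMEM with 2 mM L-glutamine, 10% FBS, 2.5% horse serum, penicillin and streptomycin, 37 °C, 5% CO2. Seeded at 2 × 10³/well, exposed 72 h to 0.1–50 µM (DMSO ≤0.2% in medium). WST-1 formazan absorbance read at 450 nm. Inhibition taken as % absorbance reduction versus control; IC50 from non-linear least-squares fit. Triplicate, independent experiments averaged.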
(Tetrazolium assays rely on reduction of a dye to a coloured formazan, in cell work by metabolically active cells.)

Experiment [2] can be described thus: Anticancer activity against human COLO320 cells after 72 hrs by WST-1 assay. The format is functional, cell-based. The conditions noted are these: COLO 320, 72 h. A digest of the protocol:
as §1

For experiment [3], the system named is Jurkat. The experiment in a line: Anticancer activity against human Jurkat cells after 72 hrs by WST-1 assay. The format is functional, cell-based. In outline: as §1
Experiment [4] deals with MCF7. Briefly: Anticancer activity against human MCF7 cells after 72 hrs by WST-1 assay. The conditions noted are these: MCF7, 72 h. The format is functional, cell-based. A digest of the protocol: as §1
In experiment [5] the test system is MIA PaCa-2. The experiment in a line: Induction of apoptosis in human MIAPaCa2 cells assessed as increase in caspase 3/7 activation at 100 uM after 24 hrs by spectrophotometry relative to control. It counts as functional. In outline:
(§2)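 Seeded at 7 × 10³/well and dosed 100 µM for 24 h. Caspase-3/7 substrate then added; fluorescence read with excitation 485 nm and emission 530 nm. Result given as the ratio of treated-cell signal to untreated vehicle-only cells.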

Experiment [6] relates to COLO 320. Briefly: Induction of apoptosis in human COLO320 cells assessed as increase in intraneucleosomal DNA fragmentation at 100 uM after 24 hrs by ELISA relative to control. The format is functional. A digest of the protocol: (§3)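 Dosed at 100 µM for 24 h. Trypsin-harvested cells pooled with detached cells. Cytoplasmic histone-associated DNA fragments (released nucleosomes) measured by sandwich ELISA using a mouse monoclonal anti-DNA/histone antibody. Given as fold over untreated control; duplicate, mean ± SEM.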
On the technique in general: An ELISA detects its analyte on a solid surface through an enzyme-linked reagent.

Experiment [7] has as its system MIA PaCa-2. Briefly: Induction of apoptosis in human MIAPaCa2 cells assessed as increase in intraneucleosomal DNA fragmentation at 100 uM after 24 hrs by ELISA relative to control. It counts as functional. A digest of the protocol: as §3
In experiment [8] the test system is COLO 320. Briefly: Induction of apoptosis in human COLO320 cells assessed as increase in caspase 3/7 activation at 100 uM after 24 hrs by spectrophotometry relative to control. The format is functional. In outline:
as §2

For the compound `Cc1noc(-c2cc3ccccc3[nH]2)n1`, the IC50 in experiment [1] is 30.5 µM; in experiment [2] it was 11.8 µM; in experiment [3], above 50 µM; in experiment [4], above 50 µM.

Consider `COc1ccc2[nH]c(-c3nc(C)no3)cc2c1`, for which the concentration for half-maximal inhibition (IC50) in experiment [1] is above 50 µM; in experiment [2], 10.4 µM; in experiment [3], 19.9 µM; in experiment [4], 16.7 µM.

Take `Cc1noc(-c2cc3cc(F)ccc3[nH]2)n1`: the “fold change (FC)” value was determined as 1.3 in experiment [5], 1 in experiment [6], 7.3 in experiment [7] and 1.5 in experiment [8]. In addition, the IC50 in experiment [1] came to 19.4 µM; in experiment [2] it was 18.1 µM; in experiment [3], 22.9 µM; in experiment [4], 12.4 µM.

For the compound `Cc1noc(-c2cc3cc(Cl)ccc3[nH]2)n1`, the IC50 was above 50 µM in experiment [1], 19.5 µM in experiment [2], 21.6 µM in experiment [3] and 34.4 µM in experiment [4].

As for `c1ccc(-c2noc(-c3cc4ccccc4[nH]3)n2)cc1`, the “fold change (FC)” value worked out at 1.2 in experiment [5], 2.5 in experiment [6], 1.4 in experiment [7] and 3.1 in experiment [8]. Also, the IC50 in experiment [1] was 22 µM; in experiment [2], 12 µM; in experiment [3] it was above 50 µM; in experiment [4], 45.7 µM.

Take `Nc1noc(-c2cc3ccccc3[nH]2)n1`: the IC50 in experiment [1] is 18.7 µM; in experiment [2], 27.7 µM; in experiment [3], above 50 µM; in experiment [4], above 50 µM.

For the compound `COc1ccc2[nH]c(-c3nc(-c4ccccc4)no3)cc2c1`, the 50% inhibitory concentration (IC50) was 32.6 µM in experiment [1], 18.7 µM in experiment [2], above 50 µM in experiment [3] and above 50 µM in experiment [4].

As for `Oc1ccc2[nH]c(-c3nc(-c4ccccc4)no3)cc2c1`, the “fold change (FC)” value in experiment [5] was found to be 0.7; in experiment [6], 4.3; in experiment [7], 7.3; in experiment [8] it was 3.6. Also, the half-maximal inhibitory concentration (IC50) in experiment [1] worked out at 13 µM; in experiment [2] it was 15.7 µM; in experiment [3], 26.9 µM; in experiment [4] it was 26 µM.

Turning to `Fc1ccc2[nH]c(-c3nc(-c4ccccc4)no3)cc2c1`, the “fold change (FC)” value in experiment [5] is recorded as 1.2; in experiment [6] it was 5.3; in experiment [7], 6.9; in experiment [8], 4.4. Moreover, the IC50 in experiment [1] was 33.6 µM; in experiment [2] it was 10.8 µM; in experiment [3], 33.8 µM; in experiment [4] it was 35 µM.

In the case of `O=[N+]([O-])c1ccc2[nH]c(-c3nc(-c4ccccc4)no3)cc2c1`, the IC50 is above 50 µM in experiment [1], 12.5 µM in experiment [2], above 50 µM in experiment [3] and above 50 µM in experiment [4].

Regarding `Clc1ccc2[nH]c(-c3nc(-c4ccccc4)no3)cc2c1`, the “fold change (FC)” value in experiment [5] came out at 1.9; in experiment [6], 2.1; in experiment [7], 1.9; in experiment [8], 1.3. Moreover, the IC50 was 23.1 µM in experiment [1], 16.5 µM in experiment [2], above 50 µM in experiment [3] and 29.1 µM in experiment [4].

In the case of `Clc1ccc(-c2noc(-c3cc4ccccc4[nH]3)n2)cc1`, the “fold change (FC)” value in experiment [5] is on record as 1.2; in experiment [6], 3; in experiment [7] it was 1; in experiment [8] it was 0.3. Also, the half-maximal inhibitory concentration (IC50) in experiment [1] was 19.2 µM; in experiment [2] it was 13.9 µM; in experiment [3] it was above 50 µM; in experiment [4], above 50 µM.

With `COc1ccc2[nH]c(-c3nc(-c4ccc(Cl)cc4)no3)cc2c1`, the “fold change (FC)” value is listed as 10.1 in experiment [5], 1.8 in experiment [6], 1.2 in experiment [7] and 4.5 in experiment [8]. Also, the IC50 in experiment [1] was 22.7 µM; in experiment [2], 12.8 µM; in experiment [3], above 50 µM; in experiment [4], above 50 µM.

Turning to `Fc1ccc2[nH]c(-c3nc(-c4ccc(Cl)cc4)no3)cc2c1`, the IC50 in experiment [1], in experiment [2], in experiment [3] and in experiment [4] was above 50 µM in each case.

For the compound `O=[N+]([O-])c1ccc2[nH]c(-c3nc(-c4ccc(Cl)cc4)no3)cc2c1`, the “fold change (FC)” value in experiment [5] is reported as 23.9; in experiment [6] it was 1.8; in experiment [7], 2.7; in experiment [8], 6.4. Also, the IC50 in experiment [1] was 17.6 µM; in experiment [2], 7.7 µM; in experiment [3], above 50 µM; in experiment [4], above 50 µM.

Regarding `Clc1ccc(-c2noc(-c3cc4cc(Cl)ccc4[nH]3)n2)cc1`, the IC50 is above 50 µM in experiment [1], 25 µM in experiment [2], above 50 µM in experiment [3] and above 50 µM in experiment [4].

For the compound `Cn1c(-c2nc(-c3ccc(Cl)cc3)no2)cc2cc(Cl)ccc21`, the half-inhibitory concentration (IC50) in experiment [1] is above 50 µM; in experiment [2], 16.9 µM; in experiment [3], above 50 µM; in experiment [4], above 50 µM.

For the compound `COc1ccc(-c2noc(-c3cc4ccccc4[nH]3)n2)cc1`, the half-maximal inhibitory concentration (IC50) in experiment [1] is above 50 µM; in experiment [2], 27.7 µM; in experiment [3], above 50 µM; in experiment [4] it was above 50 µM.

`COc1ccc(-c2noc(-c3cc4ccccc4n3C)n2)cc1`: the half-inhibitory concentration (IC50) in experiment [1] is 23.1 µM; in experiment [2], above 50 µM; in experiment [3], above 50 µM; in experiment [4] it was above 50 µM.

On to `COc1ccc(-c2noc(-c3cc4cc(OC)ccc4[nH]3)n2)cc1`, for which the “fold change (FC)” value in experiment [5] came to 2; in experiment [6], 1.2; in experiment [7], 1.9; in experiment [8], 1.1. Further, the IC50 is 5.6 µM in experiment [1], 28.3 µM in experiment [2], above 50 µM in experiment [3] and above 50 µM in experiment [4].

For the compound `COc1ccc(-c2noc(-c3cc4cc(F)ccc4[nH]3)n2)cc1`, the “fold change (FC)” value was found to be 5 in experiment [5], 1.4 in experiment [6], 2.2 in experiment [7] and 2.1 in experiment [8]. Besides, the concentration for half-maximal inhibition (IC50) in experiment [1] was 10.3 µM; in experiment [2] it was 14.8 µM; in experiment [3], above 50 µM; in experiment [4], above 50 µM.

On to `COc1ccc(-c2noc(-c3cc4cc(Cl)ccc4[nH]3)n2)cc1`, for which the “fold change (FC)” value was 1.4 in experiment [5], 1.2 in experiment [6], 1.4 in experiment [7] and 4.2 in experiment [8]. Moreover, the concentration for half-maximal inhibition (IC50) is 7.8 µM in experiment [1], 9.6 µM in experiment [2], above 50 µM in experiment [3] and above 50 µM in experiment [4].

Consider `FC(F)(F)c1ccc(-c2noc(-c3sccc3Cl)n2)cc1`, for which the IC50 in experiment [1] was above 50 µM; in experiment [2], 1.2 µM; in experiment [3], above 50 µM; in experiment [4], above 50 µM.
